{
  "source": "paper PMC11017284",
  "about": "(Asian Journal of Pharmaceutical Sciences, 2024)",
  "test_system": "Caco-2 cells",
  "test": "Caco-2 cellular uptake study",
  "assay_type": "in vitro ADME, human",
  "conditions": "verapamil 50 µg/ml, 1 or 3 h",
  "in_short": "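Caco-2 cells (DMEM, 20% FBS, 37 °C, 5% CO2) seeded at 5 × 10⁴/well and grown 24 h. Test compound as SNEDDS or solution (equivalent CTX 5 µg/ml) given with verapamil 50 µg/ml, 1 or 3 h at 37 °C. Washed three times with ice-cold PBS, sonicated in water (100 W), lysed, spun 13,000 rpm 10 min. CTX by HPLC; handling matched the no-inhibitor uptake arm.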",
  "data": [
    {"smiles": "CO[C@H]1C(=O)[C@]2(C)[C@@H](OC)C[C@H]3OC[C@@]3(OC(C)=O)[C@H]2[C@H](OC(=O)c2ccccc2)[C@]2(O)C[C@H](OC(=O)[C@H](O)[C@@H](NC(=O)OC(C)(C)C)c3ccccc3)C(C)=C1C2(C)C", "note": "[CTX, cabazitaxel]", "values": [
      {"measurement": "Change of Caco-2 uptake after adding P-gp inhibitor", "value": "no significant difference"}
    ]}
  ]
}
